CSC inhib = cancer stem cell viability inhibitors, primary screen, luminescence. inhibition, % at 7.5 µM. cancer stem cell-like cells viability. 300,000 compounds, 1.1% hits; in the data active means inhibition above about 75%; inconclusive means no clear call, values can overlap the other calls; tested in HMLE shEcad cells
Beta apoptosis = inhibitors of cytokine-induced beta cell apoptosis, primary screen, luminescence | protection from apoptosis, % (test concentration not listed) | 300,000 compounds, 0.8% hits | INS-1E cytokine-induced death, ATP luminescence, 48 h; percent of positive-control rescue, neutral wells zero;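 active means Every replicate reaches about 75%, or at least half do and their mean reaches it too, limit read from the data; inconclusive means At least half of replicates reach the limit but their mean does not; inactive means Under half of replicates reach the limit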;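 further: higher means more ATP so stronger rescue from cytokine killing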
SKKanGAS inh = S. pyogenes SKKanGAS growth inhibitors in kanamycin, primary screen, streptokinase expression inhibitor project, SKKanGAS strain, BacTiter-Glo luminescence | 6 h | inhibition, % at 7.5 µM | 300,000 compounds, 1.3% hits;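 active means mean replicate score, as percent of positive control median, at least 50; inconclusive means mean below 50 but one replicate at or above 50; inactive means mean and every replicate below 50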;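 further: strain carries kanamycin resistance gene driven by streptokinase promoter and grows in 40 µg/ml kanamycin; loss of luminescence reflects streptokinase promoter inhibition or plain growth inhibition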
CHOP UPR activ = activators of apoptotic CHOP UPR arm, primary screen, cell-based, CHO-CHOP luciferase reporter, luminescence, uHTS; 330,000 compounds, 0.34% hits; UPR activation; percent of tunicamycin response over DMSO baseline; activation, % at 10 µM;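 active means at 10 µM dose, activation of 40% or more, normalized to positive control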
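Dosing – one dose, 10 µM in 0.5% DMSO · System – CHO-CHOP cells, stable luciferase reporter of PERK-eIF2a-CHOP signalling · Input – 500 cells/well · Control set – tunicamycin 10 µg/mL final as positive, DMSO-only wells as negative · Timing – 6 h compound treatment, 37 °C · Measure – % activation vs tunicamycin · Technique – luminescence read with Steady-Glo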
UPR XBP1 act = activators of adaptive XBP1 UPR arm, primary screen, cell-based, CHO-XBP1 luciferase reporter, luminescence, uHTS; activation, % at 20 µM; 330,000 compounds, 0.33% hits; AID 463104, 2010; IRE1-XBP1 UPR activation; percent of tunicamycin response, DMSO as zero;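 active means versus positive control, 20 µM dose yields 30% or more activation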
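incubation = overnight seeding at 37 °C, 6 h compound treatment at 37 °C | assay system = CHO-XBP1 cells stably carrying IRE1-XBP1-driven luciferase reporter | input = 1000 cells per well | detection = luciferase luminescence | dosing = single point, 20 µM final compound, 1% DMSO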
Mdm2 MdmX PPI = inhibitors of human Mdm2-MdmX association, primary screen, cell-based, luminescence, split luciferase, SaOS-2, uHTS | 330,000 compounds, 3% hits | SaOS-2 split-luciferase Mdm2/MdmX complementation | AID 485346, 2010 | inhibition, % at 8 µM;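 active means inhibition of at least 50% at 8 µM in the primary screen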
Target sequence (O15151 whole entry, looked up): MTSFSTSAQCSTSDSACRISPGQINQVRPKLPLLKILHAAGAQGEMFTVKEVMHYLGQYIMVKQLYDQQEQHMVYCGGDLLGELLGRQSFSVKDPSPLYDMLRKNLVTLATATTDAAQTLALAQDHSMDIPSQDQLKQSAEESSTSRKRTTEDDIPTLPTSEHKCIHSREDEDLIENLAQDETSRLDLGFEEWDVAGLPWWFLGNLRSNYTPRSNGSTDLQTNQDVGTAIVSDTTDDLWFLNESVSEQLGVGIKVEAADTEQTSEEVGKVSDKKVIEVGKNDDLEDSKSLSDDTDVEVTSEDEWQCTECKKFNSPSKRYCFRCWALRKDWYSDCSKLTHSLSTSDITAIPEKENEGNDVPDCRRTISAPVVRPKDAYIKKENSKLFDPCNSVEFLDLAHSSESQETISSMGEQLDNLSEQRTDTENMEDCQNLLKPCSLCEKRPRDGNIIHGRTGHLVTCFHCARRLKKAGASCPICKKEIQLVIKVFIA
Target sequence (Q00987 whole entry, looked up): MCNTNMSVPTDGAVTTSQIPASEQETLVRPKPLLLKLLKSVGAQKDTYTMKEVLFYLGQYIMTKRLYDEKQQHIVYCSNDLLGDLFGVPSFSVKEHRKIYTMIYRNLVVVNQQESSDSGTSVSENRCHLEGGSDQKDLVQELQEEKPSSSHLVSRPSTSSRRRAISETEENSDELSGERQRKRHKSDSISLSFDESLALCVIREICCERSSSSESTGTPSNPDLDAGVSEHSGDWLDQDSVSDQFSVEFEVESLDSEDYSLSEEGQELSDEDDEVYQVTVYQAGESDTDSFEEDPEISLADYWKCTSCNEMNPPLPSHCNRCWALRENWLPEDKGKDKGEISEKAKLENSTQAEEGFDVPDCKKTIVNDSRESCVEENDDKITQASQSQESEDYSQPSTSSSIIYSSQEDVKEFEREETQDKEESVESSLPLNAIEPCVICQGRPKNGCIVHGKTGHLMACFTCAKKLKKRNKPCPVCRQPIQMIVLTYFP
CHOP UPR conf = activators of apoptotic CHOP UPR arm, confirmation, cell-based, CHO-CHOP luciferase reporter, single concentration | CHO-CHOP cells, CHOP-luciferase reporter luminescence; percent of tunicamycin response, DMSO as zero | activation, % at 10 µM | 1,000 compounds, 64% hits | AID 463112, 2010 | shares compounds with CHOP UPR activ; in the data active means activation above about 33%
XBP1 UPR conf = IRE1-XBP1 UPR arm activators, confirmation, cell-based, CHO-XBP1 luciferase reporter, luminescence, single concentration. AID 485299, 2010. activation, % at 20 µM. 1,000 compounds, 63% hits. shares compounds with UPR XBP1 act;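 active means reporter signal at least 30% of the positive control's activation in two or more of four replicate wells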
Mdm2 MdmX conf = Mdm2-MdmX complex disruptors, retested hits, confirmation, luminescence, single concentration | 10,000 compounds, 55% hits | AID 489028, 2010 | shares compounds with Mdm2 MdmX PPI | Mdm2-MdmX binding, luminescent assay | inhibition, % at 8 µM; in the data active means inhibition above about 40%
FLuc counter = full-length luciferase signal inhibition, confirmation, counter-screen for Mdm2/MdmX interaction inhibitor project, cell-based, single concentration, SaOS-2; AID 504607, 2011; SaOS-2 full-length luciferase counterscreen, luminescence; inhibition, % at 8 µM; shares compounds with Mdm2 MdmX PPI; 6,200 compounds, 77% hits;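 active means mean inhibition at 8 µM reaching about 37%, which flags the compound as non-specific, limit read from the data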;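 further: p53-null SaOS-2 cells with luciferase driven by a doxycycline-inducible promoter; compound on cells about two nights before reading with doxycycline added after day one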
Numbers stand for hits; i = inactive; ? = inconclusive; nt = not tested or not shown. A selection: hits, their analogues and other compounds. The true share with any hit is near 4.8%.

SMILES | CSC inhib | Beta apoptosis | SKKanGAS inh | CHOP UPR activ | UPR XBP1 act | Mdm2 MdmX PPI | CHOP UPR conf | Mdm2 MdmX conf | others
Cc1cccn2c(=O)c3cc(C(=O)NC4CCCC4)c(=N)n(CCCN4CCOCC4)c3nc12 | i | i | i | i | i | i | nt | nt
O=C(Nc1ccc(C(F)(F)F)cc1)c1cc(-c2cccnc2)nc2ccc(Br)cc12 | i | i | i | 124 | 91 | 57 | 81 | i | XBP1 UPR conf=90
O=C(/C=C1\NC2(CCCC2)Cc2ccccc21)C(=O)N/N=C/c1ccc(O)c(O)c1 | i | i | i | 124.1 | 91.9 | i | 67.9 | nt | XBP1 UPR conf=79.6
O=C(COC(=O)C1COc2ccccc2O1)Nc1ccccc1OC(F)F (stereo not drawn) | i | i | nt | i | i | i | nt | nt
Cc1ccc2c(c1)nnn2C1CCN(S(=O)(=O)c2ccc(C(=O)O)cc2)CC1 | i | i | i | i | i | i | nt | nt
COc1ccc(OC)c(/C=C/C(=O)N2C(=O)c3cccc(N)c3C2=O)c1 | i | i | i | 53 | i | 63 | 62 | 48 | FLuc counter=i
Cc1cc(C(=O)CCl)c(C)n1-c1cccc([N+](=O)[O-])c1 | i | i | i | 174 | i | 69 | i | i | FLuc counter=60
Cc1cc(NC(=O)CSc2nc(C(C)C)nc3ccccc23)no1 | i | i | i | i | i | i | nt | nt
CSc1cc(-c2ccc(Cl)cc2)n(Cc2ccccc2)c(=O)c1C#N | i | i | i | 44 | 32 | 98 | i | i | XBP1 UPR conf=i
Cc1sc(NC(=O)c2cc(-c3ccc(Cl)cc3)nc3ccccc23)c(C(N)=O)c1C | i | i | i | 107 | 199 | 73 | 85 | i | XBP1 UPR conf=183;FLuc counter=76
CC(C)CN(C(=O)CN1C(=O)NC(c2ccccc2)(c2ccccc2)C1=O)C1CCS(=O)(=O)C1 (stereo not drawn) | nt | i | nt | i | i | i | nt | nt
O=C(NCc1ccccc1Br)c1cccc2c1C(=O)c1ccc(-c3ccc(OC(F)(F)F)cc3)cc1S2(=O)=O | nt | i | nt | 97.8 | 114.7 | i | 88.3 | nt | XBP1 UPR conf=85.9
CCc1ccc2nc(N(CCCN(C)C)C(=O)c3ccc(S(=O)(=O)N(C)C4CCCCC4)cc3)sc2c1 | i | i | i | 112.8 | 130.6 | 65.9 | 65.3 | 47.6 | FLuc counter=55.8
CCN1CCN(C(=O)c2ccc3c(=O)n(CCc4ccccc4)c(=O)[nH]c3c2)CC1 | i | i | i | i | i | i | nt | nt
Cc1cccc(C(=O)Nc2ccc(C(=O)/C=C/c3ccncc3)cc2)c1 | i | i | i | 49.2 | i | 96.5 | i | i
CCOc1ccc2c(c1)C(=NNC(=O)c1ccncc1)c1cc(OCC)ccc1-2 | i | i | 65.0 | 50.4 | i | 66.2 | 43.3 | 52.1 | FLuc counter=55.4
CC(=O)c1cccc(N=Cc2c(O)c3ccccc3oc2=O)c1 | i | i | i | 158.8 | 147.2 | i | 35.0 | nt | XBP1 UPR conf=93.2
Cc1cc(Cl)ccc1NC(=O)CN1CCCC1 | i | i | i | i | i | i | nt | nt
O=C(CCl)Nc1cccc(S(=O)(=O)NC2=NCCCCC2)c1 | i | i | nt | 167 | i | 62 | 81 | 69 | FLuc counter=i
Cc1ccc(CNC(=O)C2CCCN(S(=O)(=O)N3CC(C)CC(C)C3)C2)cc1 (stereo not drawn) | i | i | i | i | i | i | nt | nt
Cc1ccc(F)cc1N=Cc1c(O)c2ccccc2oc1=O | i | i | i | 148.3 | 75.8 | i | 130.8 | nt | XBP1 UPR conf=141.4
Oc1[nH]c2ccc(Br)cc2c1N=NC(=S)N1CCOCC1 | ? | 108 | 89 | 168 | i | 96 | 102 | 98 | FLuc counter=54
CCc1cc2c(=O)[nH]c(-c3ccccn3)nc2s1 | nt | i | 55 | 290 | i | 72 | 247 | i | FLuc counter=46
C=C(C)[C@@H]1CC[C@]2(C(=O)O)CC[C@]3(C)C(CCC4[C@@]5(C)CC[C@H](O)C(C)(C)C5CC[C@]43C)C12 (stereo partly drawn) | 94 | i | i | i | 40 | 94 | nt | i | XBP1 UPR conf=i
COc1ccc(Cn2c(SCc3ccc(C)cc3)nc3cc(OC)c(OC)cc3c2=N)cc1Cl | 103 | 110 | 102 | 88 | 32 | 94 | 39 | 100 | XBP1 UPR conf=i;FLuc counter=51
SMILES | CSC inhib | Beta apoptosis | SKKanGAS inh | CHOP UPR activ | UPR XBP1 act | Mdm2 MdmX PPI | CHOP UPR conf | Mdm2 MdmX conf | others
COc1ccc(NC(=O)c2nc[nH]c2C(=O)NCCCCCNC(=O)OC(C)(C)C)cc1 | i | i | nt | i | i | i | nt | nt
CCC(=O)N1CCN(c2ccc(NC(=S)NC(=O)c3cc4ccccc4o3)cc2)CC1 | i | i | i | i | i | i | nt | nt
CCC1CCCCN1S(=O)(=O)c1ccc(NC(=O)c2ccncc2)cc1 (stereo not drawn) | i | nt | i | i | i | i | nt | nt
Cc1ccc(S(=O)(=O)Nc2cccc3cccnc23)cc1 | 78.1 | i | ? | 620.5 | i | 99.1 | 326.4 | 98.7 | FLuc counter=51.9
CNC[C@@H](CC1CCCCC1)NC[C@H](CC(C)C)NCCc1cccc(C(F)(F)F)c1 | 111 | 112 | 88 | 83 | i | 99 | 33 | 100 | FLuc counter=50
COc1ccc(S(=O)(=O)N2CCN(C(=O)c3ccc([N+](=O)[O-])o3)CC2)cc1 | i | nt | i | i | i | i | nt | nt
COc1cc2ccccc2cc1C(=O)N(CCN(C)C)c1nc2c(C)cccc2s1 | i | i | i | i | i | i | nt | nt
O=C(/C=C/c1c(F)cccc1Cl)c1ccc(O)cc1 | 67 | i | i | 60 | i | 100 | i | 97 | FLuc counter=i
Cn1ncc2c(Nc3ccc(Cl)c(Cl)c3)ncnc21 | i | i | ? | i | i | i | nt | nt
Clc1nnc(N/N=C/c2ccccc2)c2ccccc12 | i | i | i | i | i | i | nt | nt
N#Cc1ccc(OCC(=O)N2CCCC2=O)cc1 | nt | i | nt | i | i | i | nt | nt
COc1ccccc1N1CCN(Cc2ccc(O)c3ncccc23)CC1 | nt | 139.5 | i | 113.1 | i | 76.7 | 97.5 | 67.2 | FLuc counter=i
COc1ccc2oc(C(=O)NC(C)c3ccccn3)c(C)c2c1 (stereo not drawn) | nt | i | nt | i | i | i | nt | nt

Screening results deposited in PubChem by several laboratories.
